ChEMBL document CHEMBL4196053, “Endoperoxide-8-aminoquinoline hybrids as dual-stage antimalarial agents with enhanced metabolic stability” (Eur J Med Chem, 2018)
pEC50: −log10 of the molar value. Active and inactive are the calls of the source. No cut-off for these calls is given here.

Experiments:
[1] = test system: Plasmodium falciparum; test: Antiplasmodial activity against chloroquine resistant Plasmodium falciparum W2 erythrocytic ring stage after 48 hrs using hypoxanthine by flow cytometric analysis; type: functional, organism-based; conditions: W2, 48 h
How it was run: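 Ring-stage W2 P. falciparum synchronized with 5% sorbitol, about 1% parasitemia in human erythrocytes. Cells fixed in 2% formaldehyde, stained with 1 nM YOYO-1, infected cells counted by flow cytometry. IC50 taken against untreated controls; two experiments, four replicates each.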

[2] = test system: Huh-7; test: Cytotoxicity against human HuH7 cells assessed as reduction in cell viability at 10 uM after 48 hrs by Alamar blue assay; type: cell-based; conditions: huh-7, 48 h
How it was run: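 Huh-7 cells seeded and infected with P. berghei sporozoites as in the liver-stage assay, with compound added about 1 h before infection and DMSO vehicle in controls. Host cell viability read by AlamarBlue fluorescence 48 h post-infection.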

[3] = test system: Plasmodium berghei; test: Antiplasmodial activity against luciferase expressing Plasmodium berghei sporozoites infected in human HuH7 cells at 2 uM preincubated for 1 hr followed by parasite infection measured after 48 hrs by bioluminescence analysis relative to control; type: functional
How it was run: (§1)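 Huh-7 hepatoma cells (1.0 × 10^4/well) seeded the day before. Compound-containing medium added about 1 h before infection with fresh firefly luciferase-expressing P. berghei sporozoites from Anopheles stephensi salivary glands, then spun 1700 g for 5 min. DMSO vehicle in controls. Parasite load read by bioluminescence 48 h post-infection. Initial screen at fixed concentrations; EC50 from nonlinear regression of normalized dose-response data.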

[4] = test system: Plasmodium berghei; test: Antiplasmodial activity against luciferase expressing Plasmodium berghei sporozoites infected in human HuH7 cells at 10 uM preincubated for 1 hr followed by parasite infection measured after 48 hrs by bioluminescence analysis relative to control; type: functional; how it was run: as §1
[5] = Half life in rat liver microsomes at […] in presence of NADPH by HPLC analysis; type: ADME, microsome
[6] = Intrinsic clearance in rat liver microsomes assessed per mg protein at […] in presence of NADPH by HPLC analysis; type: ADME, microsome; conditions: read-out: CLH
[7] = Selectivity index, ratio of CC50 for human Caco2 cells to IC50 for chloroquine resistant Plasmodium falciparum W2 erythrocytic ring stage; type: toxicity; conditions: Caco-2 cells, read-out: Ratio CC50/IC50
[8] = Cytotoxicity against human Caco2 cells assessed as reduction in cell viability after 72 hrs by neutral red dye based assay; conditions: Caco-2 cells
How it was run: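 CaCo-2 cells grown in RPMI-1640 with 10% FBS and antibiotic-antimycotic at 37°C, 5% CO2. Exposed once confluent for 72 h to compound diluted in medium, organic solvent ≤1%. Medium then removed and cells washed with PBS.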

[9] = test system: Plasmodium berghei; test: Antiplasmodial activity against luciferase expressing Plasmodium berghei infected in human HuH7 cells preincubated for 1 hr followed by parasite infection measured after 48 hrs by bioluminescence analysis; type: functional, organism-based; conditions: Huh-7; how it was run: as §1

SMILES	pEC50 [1]	Activity [2]	Activity [3]	Activity [4]	half-life [5]	microsomal CLint [6]	selectivity ratio [7]	CC50 at 72 h [8]	pEC50 [9]
COc1cc(NC(C)CCCNCC2CCC3(CC2)OOC2(OO3)C3CC4CC(C3)CC2C4)c2ncccc2c1-c1ccc(F)cc1 (stereo not drawn)	7.00	Toxic	Active	Active	–	–	–	–	–
COc1cc(NC(=O)C2CCC3(CC2)OOC2(OO3)C3CC4CC(C3)CC2C4)c2ncccc2c1-c1ccccc1 (stereo not drawn)	6.54	–	–	52%	42 min	33 µL/min/mg	–	–	–
COc1cc(NC(C)CCCNCC2CCC3(CC2)OOC2(OO3)C3CC4CC(C3)CC2C4)c2ncccc2c1-c1ccsc1 (stereo not drawn)	7.09	Toxic	Active	Active	–	–	–	–	–
COc1cc(NC(C)CCCNC(=O)C2CCC3(CC2)OOC2(OO3)C3CC4CC(C3)CC2C4)c2ncccc2c1-c1ccc(F)cc1 (stereo not drawn)	7.24	Non-Toxic	>50%	Active	40 min	34.6 µL/min/mg	> 1000	> 50 µM	5.62
COc1cc(NC(C)CCCNCC2CCC3(CC2)OOC2(OO3)C3CC4CC(C3)CC2C4)c2ncccc2c1-c1ccc(Cl)cc1 (stereo not drawn)	–	Toxic	Active	Active	–	–	–	13.2 µM	–
COc1cc(NCCCCNC(=O)C2CCC3(CC2)OOC2(OO3)C3CC4CC(C3)CC2C4)c2ncccc2c1-c1ccc(F)cc1 (stereo not drawn)	7.82	Non-Toxic	>50%	Active	15 min	92.4 µL/min/mg	–	10.2 µM	5.95
COc1cc(NC(C)CCCNCC2CCC3(CC2)OOC2(OO3)C3CC4CC(C3)CC2C4)c2ncccc2c1-c1ccc(C)cc1 (stereo not drawn)	6.75	Toxic	Active	Active	–	–	–	11.7 µM	–
COc1cc(NC(=O)C2CCC3(CC2)OOC2(OO3)C3CC4CC(C3)CC2C4)c2ncccc2c1-c1ccc(Cl)cc1 (stereo not drawn)	5.38	–	–	37%	125 min	11.1 µL/min/mg	–	–	–
COc1cc(NC(C)CCCNC(=O)C2CCC3(CC2)OOC2(OO3)C3CC4CC(C3)CC2C4)c2ncccc2c1Br (stereo not drawn)	7.80	Toxic	>50%	Active	14 min	99 µL/min/mg	–	–	–
COc1cc(NC(C)CCCNCC2CCC3(CC2)OOC2(OO3)C3CC4CC(C3)CC2C4)c2ncccc2c1-c1ccoc1 (stereo not drawn)	6.92	Toxic	Active	Active	–	–	–	–	–
COc1cc(NCCCNC(=O)C2CCC3(CC2)OOC2(OO3)C3CC4CC(C3)CC2C4)c2ncccc2c1-c1ccc(F)cc1 (stereo not drawn)	7.82	Non-Toxic	>50%	Active	35 min	39.6 µL/min/mg	–	–	5.58
COc1cc(NC(C)CCCNC(=O)C2CCC3(CC2)OOC2(OO3)C3CC4CC(C3)CC2C4)c2ncccc2c1-c1ccc(C(F)(F)F)cc1 (stereo not drawn)	7.22	Non-Toxic	>50%	Active	100 min	13.9 µL/min/mg	> 1000	> 50 µM	5.39
COc1cc(NCCCCCNC(=O)C2CCC3(CC2)OOC2(OO3)C3CC4CC(C3)CC2C4)c2ncccc2c1-c1ccc(F)cc1 (stereo not drawn)	7.77	Non-Toxic	>50%	Active	25 min	55.4 µL/min/mg	–	–	5.79
COc1cc(NC(=O)C2CCC3(CC2)OOC2(OO3)C3CC4CC(C3)CC2C4)c2ncccc2c1-c1ccc(Br)cc1 (stereo not drawn)	5.25	–	–	35%	124 min	11.2 µL/min/mg	–	–	–
COc1cc(NC(C)CCCNC(=O)C2CCC3(CC2)OOC2(OO3)C3CC4CC(C3)CC2C4)c2ncccc2c1-c1ccc(C)cc1 (stereo not drawn)	6.85	Non-Toxic	>50%	Active	87 min	15.9 µL/min/mg	–	> 50 µM	5.78
COc1cc(NC(C)CCCNC(=O)C2CCC3(CC2)OOC2(OO3)C3CC4CC(C3)CC2C4)c2ncccc2c1-c1ccc(Cl)cc1 (stereo not drawn)	7.12	Non-Toxic	>50%	Active	129 min	10.7 µL/min/mg	> 1000	> 50 µM	5.55
COc1cc(NC(C)CCCNC(=O)C2CCC3(CC2)OOC2(OO3)C3CC4CC(C3)CC2C4)c2ncccc2c1-c1ccsc1 (stereo not drawn)	7.35	Non-Toxic	>50%	Active	37 min	37.4 µL/min/mg	> 600	> 50 µM	5.68
C[C@@H]1CC[C@H]2[C@@H](C)C(=O)O[C@@H]3O[C@@]4(C)CC[C@@H]1[C@]32OO4 [ARTEMISININ]	8.00	–	–	–	–	–	–	–	–
COc1cc(NC(=O)C2CCC3(CC2)OOC2(OO3)C3CC4CC(C3)CC2C4)c2ncccc2c1-c1ccc(F)cc1 (stereo not drawn)	6.04	–	–	–	60 min	23.1 µL/min/mg	–	–	–
CCOC(=O)C1CCC2(CC1)OOC1(OO2)C2CC3CC(C2)CC1C3 (stereo not drawn)	–	–	–	–	–	–	–	–	4.76
COc1cc(NC(C)CCCNCC2CCC3(CC2)OOC2(OO3)C3CC4CC(C3)CC2C4)c2ncccc2c1-c1ccc(C(F)(F)F)cc1 (stereo not drawn)	7.72	Toxic	Active	62%	–	–	–	10.3 µM	–
COc1cc(NC(C)CCCNC(=O)C2CCC3(CC2)OOC2(OO3)C3CC4CC(C3)CC2C4)c2ncccc2c1-c1ccccc1 (stereo not drawn)	6.69	Non-Toxic	>50%	Active	42 min	33 µL/min/mg	–	> 50 µM	5.77
COc1cc(NC(C)CCCNC(=O)C2CCC3(CC2)OOC2(OO3)C3CC4CC(C3)CC2C4)c2ncccc2c1-c1ccc(Br)cc1 (stereo not drawn)	7.21	Non-Toxic	>50%	Active	–	–	> 1000	> 50 µM	5.35
COc1cc(NC(C)CCCN)c2ncccc2c1-c1ccc(C)cc1 (stereo not drawn)	5.63	–	–	–	–	–	–	–	5.27
COc1cc(NC(C)CCCNCC2CCC3(CC2)OOC2(OO3)C3CC4CC(C3)CC2C4)c2ncccc2c1-c1ccccc1 (stereo not drawn)	7.04	Toxic	Active	Active	–	–	–	–	–
COc1cc(NC(C)CCCNC(=O)C2CCC3(CC2)OOC2(OO3)C3CC4CC(C3)CC2C4)c2ncccc2c1-c1ccoc1 (stereo not drawn)	7.12	Non-Toxic	>50%	Active	–	–	> 600	> 50 µM	5.63
